What was measured:
Assay type in all cases: functional, cell-based
[1] = biological target: T1, P2Y purinoceptor 2 (Mus musculus, UniProt P35383); experiment: (§1) Antagonist activity at mouse P2Y2 receptor expressed in NG108-15 hybrid cells assessed as inhibition of 1 uM UTP-induced intracellular calcium release preincubated 30 mins before UTP challenge by fluorescence assay
Outline: (§2)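 Oregon Green-loaded NG108-15 cells in Krebs–HEPES pH 7.4, 17,000 cells/well, preincubated at 37 °C for at least 30 min with two concentrations of test compound. UTP agonist then injected, and the inhibition of the intracellular Ca2+ fluorescence rise was measured at 520 nm. Quadruplicate determinations.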

[2] = biological target: P2Y purinoceptor 2 (Mus musculus) (UniProt P35383); experiment: as §1; outline: as §2
Chain of P2Y purinoceptor 2 (Mus musculus) (P35383 whole entry): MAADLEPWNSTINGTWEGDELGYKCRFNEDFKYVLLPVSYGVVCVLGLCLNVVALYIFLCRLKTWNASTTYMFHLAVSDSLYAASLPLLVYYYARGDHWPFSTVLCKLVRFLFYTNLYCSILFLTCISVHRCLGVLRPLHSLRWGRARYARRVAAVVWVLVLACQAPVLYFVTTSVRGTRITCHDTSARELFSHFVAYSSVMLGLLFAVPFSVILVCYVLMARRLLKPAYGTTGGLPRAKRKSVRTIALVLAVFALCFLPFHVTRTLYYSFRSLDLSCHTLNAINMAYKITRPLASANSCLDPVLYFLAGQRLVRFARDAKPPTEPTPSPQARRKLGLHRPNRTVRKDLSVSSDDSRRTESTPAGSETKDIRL

[3] = biological target: T1, P2Y purinoceptor 2; experiment: Agonist activity at mouse P2Y2 receptor expressed in NG108-15 hybrid cells assessed as increase in intracellular calcium release by fluorescence assay
Outline: (§3)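 NG108-15 cells (mouse neuroblastoma × rat glioma; endogenous P2Y2, no P2Y4) grown in DMEM with 10% FBS, penicillin/streptomycin and HAT. Cells loaded 1 h at 25 °C with shaking, with the Ca2+ fluorophore Oregon Green. Cells rinsed twice in Krebs–HEPES pH 7.4 and plated at 17,000 cells/well. Compound in buffer injected, then fluorescence read at 520 nm over 60 × 0.4 s. Quadruplicate points.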

[4] = biological target: P2Y purinoceptor 2 (Mus musculus) (UniProt P35383); experiment: Agonist activity at mouse P2Y2 receptor expressed in NG108-15 hybrid cells assessed as increase in intracellular calcium release at 100 uM by fluorescence assay relative to UTP; outline: as §3
[5] = biological target: T1, P2Y purinoceptor 2; experiment: Antagonist activity at mouse P2Y2 receptor expressed in NG108-15 hybrid cells assessed as inhibition of 3 uM UTP-induced intracellular calcium release preincubated 30 mins before UTP challenge by fluorescence assay; outline: as §2

T1 sequence (P35383 whole entry): as above

| IC50 [1] [µM] | inhibition [2] [%] | SMILES | also measured |
| --- | --- | --- | --- |
| 92 |  | O=c1ccn(CCCCP(=O)(O)OP(=O)(O)OP(=O)(O)O)c(=O)[nH]1 |  |
| 166 |  | O=c1ccn(CCCCCP(=O)(O)OP(=O)(O)OP(=O)(O)O)c(=O)[nH]1 |  |
| > 500 | 22 | O=c1ccn(CCOP(=O)(O)O)c(=O)[nH]1 |  |
| 264 |  | O=c1ccn(COCCCOP(=O)(O)OP(=O)(O)OP(=O)(O)O)c(=O)[nH]1 |  |
| 1.51 |  | O=c1ccn([C@@H]2O[C@H](COP(=O)(O)OP(=O)(O)OP(=O)(O)O)[C@@H](O)[C@H]2O)c(=O)[nH]1 [URIDINE TRIPHOSPHATE] | EC50 [3]: 1.26 µM; Activity [4]: 40% |
|  |  | O=c1ccn(CCCCOP(=O)(O)OP(=O)(O)OP(=O)(O)O)c(=O)[nH]1 | IC50 [5]: 596 µM |
| 267 |  | O=c1ccn(CCCCCOP(=O)(O)O)c(=O)[nH]1 |  |
|  | 60 | O=c1ccn(CCOP(=O)(O)OP(=O)(O)OP(=O)(O)O)c(=O)[nH]1 | IC50 ([1]; ng108-15): ≤ 500 µM |
| 338 |  | O=c1ccn(COCCCOP(=O)(O)O)c(=O)[nH]1 |  |
| 500 | 50 | O=c1ccn(CCCCCOP(=O)(O)OP(=O)(O)OP(=O)(O)O)c(=O)[nH]1 |  |
| 500 | 52 | O=c1ccn(CCCP(=O)(O)OP(=O)(O)OP(=O)(O)O)c(=O)[nH]1 |  |
| 500 | 55 | O=c1ccn(CCCCCP(=O)(O)OP(=O)(O)O)c(=O)[nH]1 |  |
| > 500 | 16 | O=c1ccn(COCCOP(=O)(O)O)c(=O)[nH]1 |  |
|  | 60 | O=c1ccn(CCCCOP(=O)(O)O)c(=O)[nH]1 | IC50 ([1]; ng108-15): ≤ 500 µM |
| > 500 | 16 | O=c1ccn(COCCOP(=O)(O)OP(=O)(O)OP(=O)(O)O)c(=O)[nH]1 |  |

Source: ChEMBL document CHEMBL1154081, “Synthesis of uracil nucleotide analogs with a modified, acyclic ribose moiety as P2Y(2) receptor antagonists” (Bioorg Med Chem, 2009)
